Measured values: ChEMBL document CHEMBL3739301, “Design, synthesis and biological evaluation of tricyclic diterpene derivatives as novel neuroprotective agents against ischemic brain injury” (Eur J Med Chem, 2015)
Calls of active or inactive are those of the source. The calls are words filed in the database; no cut-off is given here.

How the values were obtained:
[1] = Neuroprotective activity against glutamate-induced neuronal cell death in Sprague-Dawley rat CGN cells at 10 uM preincubated for 24 hrs followed by glutamate challenge measured after 24 hrs relative to control; type: functional
[2] = Neuroprotective activity against glutamate-induced neuronal cell death in Sprague-Dawley rat CGN cells assessed as cell viability at 10 uM preincubated for 24 hrs followed by glutamate challenge measured after 24 hrs by MTT assay (reference value: 40.4%); type: functional; settings: read-out: Activity
[3] = Neuroprotective activity against nutrient deprivation-induced neuronal cell death in Sprague-Dawley rat CGN cells at 10 uM preincubated for 24 hrs followed by induction of nutrient deprivation measured after 24 hrs relative to control; type: functional
In short: (§1)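 Primary rat cerebellar granule neurons (8-day-old Sprague-Dawley pups, DIV 6-8) pretreated 24 h with compound (0.1% DMSO final), then deprived of B27 serum substitute for 24 h. MTT viability (0.5 mg/ml, 4 h) read at 570 nm against control = 100%; neuroprotection percentage derived from the basal deprived value; mean ± SD, n = 3.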

[4] = Cytotoxicity against Sprague-Dawley rat CGN cells at <10 uM after 72 hrs by MTT assay; type: cell-based
In short: (§2)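 Primary cerebellar granule neurons from 8-day SD rat pups; cytosine arabinoside […] added at 24 h, used at DIV 6–8. Cells exposed to a concentration series for 72 h, 0.1% DMSO final. Viability by MTT (0.5 mg/ml, 4 h, 37 °C); formazan dissolved in DMSO, OD 570 nm. n = 3, mean ± SD.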

[5] = Neuroprotective activity against oxygen-glucose deprivation-induced neuronal cell death in Sprague-Dawley rat CGN cells assessed as cell viability at 1 uM preincubated for 24 hrs followed by induction of oxygen-glucose deprivation measured after 24 hrs by MTT assay (reference value: 48.7%); type: functional; settings: read-out: Activity
neuronal [6] = assay: Neuroprotective activity against glutamate-induced neuronal cell death in Sprague-Dawley rat CGN cells assessed as increase in cell viability preincubated for 24 hrs followed by glutamate challenge measured after 24 hrs by MTT assay; type: functional, cell-based
[7] = Neuroprotective activity against oxygen-glucose deprivation-induced neuronal cell death in Sprague-Dawley rat CGN cells at 10 uM preincubated for 24 hrs followed by induction of oxygen-glucose deprivation measured after 24 hrs relative to control; type: functional
[8] = Neuroprotective activity against oxygen-glucose deprivation-induced neuronal cell death in Sprague-Dawley rat CGN cells assessed as cell viability at 10 uM preincubated for 24 hrs followed by induction of oxygen-glucose deprivation measured after 24 hrs by MTT assay (reference value: 48.7%); type: functional; settings: read-out: Activity
[9] = Cytotoxicity against Sprague-Dawley rat CGN cells at 50 to 100 uM after 72 hrs by MTT assay; type: cell-based; in short: as §2
[10] = Permeability of the compound at 25 ug/ml after 18 hrs by PAMPA assay; type: ADME; settings: read-out: permeability
Rattus norvegicus [11] = assay: Antioxidant activity in Sprague-Dawley rat transient middle cerebral artery occlusion model assessed as […] in SOD level in ipsilateral cortex at 3 mg/kg, iv measured at 24 hrs post middle cerebral artery occlusion; type: functional, organism-based
In short: (§3)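 Rat tMCAO: 2 h suture occlusion, then reperfusion. Dosing iv at 2, 4 and 6 h after onset, 10 mg/kg (DMSO) or 3 mg/kg (saline). At 24 h the ipsilateral cortex was lysed in RIPA buffer and protein quantified by BCA. GSH concentration and SOD activity were then measured with commercial kits.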

Rattus norvegicus [12] = assay: Anti-ischemic activity in Sprague-Dawley rat transient middle cerebral artery occlusion model assessed as reduction in neurological deficit at 3 mg/kg, iv administered for 2 to 6 hrs post middle cerebral artery occlusion measured at 24 hrs; type: functional, organism-based
In short: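 Male SD rats (260–280 g); intraluminal nylon suture (~0.26 mm, round tip) occluded MCA for 2 h, then withdrawn for reperfusion, body temperature held at 37 °C. Given iv at 2, 4 and 6 h after ischemia onset; 10 mg/kg in DMSO or 3 mg/kg in saline; DMSO or saline vehicle controls. Neurological score at 24 h after MCAO; n = 8–12, mean ± SD.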

Rattus norvegicus [13] = assay: Anti-ischemic activity in Sprague-Dawley rat transient middle cerebral artery occlusion model assessed as reduction in infarct volume at 3 mg/kg, iv administered for 2 to 6 hrs post middle cerebral artery occlusion measured at 24 hrs by TTC staining-based morphometric analysis; type: organism-based; settings: in vivo
In short: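 Male Sprague-Dawley rats (260-280 g), middle cerebral artery occluded 2 h by intraluminal nylon monofilament, then reperfused; body temperature held at 37 C. Drug given iv at 2, 4 and 6 h after ischemia onset (test agent in DMSO, edaravone in saline; vehicle controls). Neurological scoring at 24 h; 2 mm coronal slices stained with 2% TTC 20 min at 37 C, formalin-fixed; infarct volume by morphometry; n = 8-12.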

[14] = Neuroprotective activity against oxygen-glucose deprivation-induced neuronal cell death in Sprague-Dawley rat CGN cells at 50 uM preincubated for 24 hrs followed by induction of oxygen-glucose deprivation measured after 24 hrs relative to control; type: functional
[15] = Neuroprotective activity against glutamate-induced neuronal cell death in Sprague-Dawley rat CGN cells at 50 uM preincubated for 24 hrs followed by glutamate challenge measured after 24 hrs relative to control; type: functional
[16] = Neuroprotective activity against oxygen-glucose deprivation-induced neuronal cell death in Sprague-Dawley rat CGN cells assessed as cell viability at 50 uM preincubated for 24 hrs followed by induction of oxygen-glucose deprivation measured after 24 hrs by MTT assay (reference value: 48.7%); type: functional; settings: read-out: Activity
[17] = Neuroprotective activity against glutamate-induced neuronal cell death in Sprague-Dawley rat CGN cells assessed as cell viability at 50 uM preincubated for 24 hrs followed by glutamate challenge measured after 24 hrs by MTT assay (reference value: 40.4%); type: functional; settings: read-out: Activity
Rattus norvegicus [18] = assay: Antioxidant activity in Sprague-Dawley rat transient middle cerebral artery occlusion model assessed as […] in GSH level in ipsilateral cortex at 3 mg/kg, iv measured at 24 hrs post middle cerebral artery occlusion; type: functional, organism-based; in short: as §3
neuronal [19] = assay: Neuroprotective activity against glutamate-induced neuronal cell death in Sprague-Dawley rat CGN cells assessed as increase in SOD level at 10 uM preincubated for 24 hrs followed by glutamate challenge measured after 24 hrs; type: functional, cell-based
neuronal [20] = assay: Neuroprotective activity against glutamate-induced neuronal cell death in Sprague-Dawley rat CGN cells assessed as increase in GSH level at 10 uM preincubated for 24 hrs followed by glutamate challenge measured after 24 hrs; type: functional, cell-based
In short: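 Granule neurons pretreated 24 h with […] compound, then […] for 24 h. Lysed in buffer containing protease inhibitor cocktail; protein determined by BCA. SOD activity and GSH level measured with commercial kits. n = 3, mean ± SD.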

[21] = Neuroprotective activity in Sprague-Dawley rat CGN cells assessed as upregulation of HO-1 expression after 24 hrs by Western blot analysis; type: functional, cell-based
In short: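 Primary granule neurons treated with a concentration series for 24 h, lysed in RIPA buffer, protein by BCA. Separated on 15% SDS-PAGE, transferred to PVDF, blocked in 5% BSA. Primary antibody overnight at 4 °C, secondary 30 min at room temperature; chemiluminescent detection. HO-1 quantified by densitometry normalized to β-actin. n = 3, mean ± SD.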

[22] = Neuroprotective activity against nutrient deprivation-induced neuronal cell death in Sprague-Dawley rat CGN cells assessed as cell viability at […] preincubated for 24 hrs followed by induction of nutrient deprivation measured after 24 hrs by MTT assay (reference value: 44.1%); type: functional; settings: read-out: Activity
In short: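 Cerebellar granule neurons pretreated 24 h with 1 or […] compound (0.1% DMSO), then kept without B27 supplement for 24 h. Viability by MTT (0.5 mg/ml, 4 h, OD 570 nm) against non-deprived control (100%); neuroprotection % from basal value. n = 3, mean ± SD.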

[23] = Neuroprotective activity against nutrient deprivation-induced neuronal cell death in Sprague-Dawley rat CGN cells at […] preincubated for 24 hrs followed by induction of nutrient deprivation measured after 24 hrs relative to control; type: functional; in short: as §1

For COc1cc2c(cc1C(=O)N(C)C)CC[C@H]1C(C)(C)[C@@H](O)CC[C@]21C, the Activity [1] was 50.8% and the viability at 10 µM [2] was 70.7%.
For CCC(=O)c1cc2c(cc1OC)[C@@]1(C)CC[C@H](O)C(C)(C)[C@@H]1CC2, the Activity [1] was 38.3% and the viability at 10 µM [2] was 63.2%.
Molecule CCOC(=O)c1cc2c(cc1OC)[C@@]1(C)CC[C@H](O)C(C)(C)[C@@H]1CC2 has an Activity [1] of 54.9% and a viability at 10 µM [2] of 73.1%.
In the case of COC(=O)c1cc2c(cc1OC)[C@@]1(C)CC[C@H](O)C(C)(C)[C@@H]1CC2, the Activity [3] is reported as 13.6%, the Activity [4] is reported as “Non-toxic” and the viability at 1 µM [5] is reported as 43.9%. For the same molecule, the Activity [1] was 53.7%, the viability at 10 µM [2] was 72.4% and the Activity (neuronal [6]) was “Dose-dependent effect”. For the same molecule, the Activity [7] was 38.4% and the viability at 10 µM [8] was 68.4%.
COc1cc2c(cc1C(=O)N1CCCCC1)CC[C@H]1C(C)(C)[C@@H](O)CC[C@]21C gave an Activity [1] of 64.9% and a viability at 10 µM [2] of 79.1%.
For COc1cc2c(cc1C(C)=O)CC[C@H]1C(C)(C)[C@@H](OC(C)=O)CC[C@]21C, the Activity [3] was 6%, the Activity [9] was “Toxic” and the Activity [4] was “Non-toxic”. For the same molecule, the viability at 1 µM [5] was 50%, the Activity [1] was 67.1% and the viability at 10 µM [2] was 80.4%. For the same molecule, the Activity (neuronal [6]) was “Dose-dependent effect”, the Activity [7] was 22% and the viability at 10 µM [8] was 60%.
For CCCCOC(=O)c1cc2c(cc1OC)[C@@]1(C)CC[C@H](O)C(C)(C)[C@@H]1CC2, the Activity [1] was 51.3% and the viability at 10 µM [2] was 71%.
Work on CNC(=O)c1cc2c(cc1OC)[C@@]1(C)CC[C@H](O)C(C)(C)[C@@H]1CC2 yielded an Activity [1] of 61.9% and a viability at 10 µM [2] of 77.3%.
Molecule COc1cc2c(cc1CO)CC[C@H]1C(C)(C)[C@@H](O)CC[C@]21C has an Activity [1] of 40.3% and a viability at 10 µM [2] of 64.4%.
For CCCCCCCC(=O)c1cc2c(cc1OC)[C@@]1(C)CC[C@H](O)C(C)(C)[C@@H]1CC2, the viability at 10 µM [2] was 40.5%.
In the case of COc1cc2c(cc1C(=O)O)CC[C@H]1C(C)(C)[C@@H](O)CC[C@]21C, the Activity [1] is reported as 22.8% and the viability at 10 µM [2] is reported as 54%.
CCNC(=O)c1cc2c(cc1OC)[C@@]1(C)CC[C@H](O)C(C)(C)[C@@H]1CC2 showed an Activity [1] of 63.4% and a viability at 10 µM [2] of 78.2%.
With COc1cc2c(cc1C(C)=O)CC[C@H]1C(C)(C)[C@@H](OC(=O)C(F)(F)F)CC[C@]21C the Activity [3] was 5%, the Papp at 18 h, 25 ug/ml [10] was 7.31 ×10⁻⁶ cm/s and the Activity [4] was “Non-toxic”. The viability at 1 µM [5] was 48.2%, the Activity [1] was 68.1% and the viability at 10 µM [2] was 81%. For the same molecule, the Activity (neuronal [6]) was “Dose-dependent effect”, the Activity [7] was 23% and the viability at 10 µM [8] was 60.5%.
Work on CC(=O)c1cc2c(cc1O)[C@@]1(C)CC[C@H](O)C(C)(C)[C@@H]1CC2 yielded an Activity [1] of 61.6% and a viability at 10 µM [2] of 77.1%.
In the case of CC1=NN(c2ccccc2)C(=O)C1 [EDARAVONE], the Activity (Rattus norvegicus [11]) is reported as “Active”, the Activity (Rattus norvegicus [12]) is reported as “Active” and the Activity (Rattus norvegicus [13]) is reported as “Active”. It also gave an Activity [14] of 72.3%, an Activity [15] of 77.7% and a viability at 50 µM [16] of 85.8%. The viability at 50 µM [17] was 86.7% and the Activity (Rattus norvegicus [18]) was “Active”.
For C#CCNC(=O)c1cc2c(cc1OC)[C@@]1(C)CC[C@H](O)C(C)(C)[C@@H]1CC2, the Activity [3] was 17%, the Activity [9] was “Toxic” and the Activity [4] was “Non-toxic”. The viability at 1 µM [5] was 59.7%, the Activity [1] was 69.3% and the viability at 10 µM [2] was 81.7%. The Activity (neuronal [6]) was “Dose-dependent effect”, the Activity [7] was 37.2% and the viability at 10 µM [8] was 67.8%.
With COc1cc2c(cc1C(C)=O)CC[C@H]1C(C)(C)C(=O)CC[C@]21C the Activity [1] was 49.2% and the viability at 10 µM [2] was 69.7%.
COCCC(=O)c1cc2c(cc1OC)[C@@]1(C)CC[C@H](O)C(C)(C)[C@@H]1CC2 showed an Activity [1] of 52.2% and a viability at 10 µM [2] of 71.5%.
In the case of COc1cc2c(cc1C(=O)NCC(=O)O)CC[C@H]1C(C)(C)[C@@H](O)CC[C@]21C, the Activity [1] is reported as 28% and the viability at 10 µM [2] is reported as 57.1%.
COc1cc2c(cc1C(=O)C(C)C)CC[C@H]1C(C)(C)[C@@H](O)CC[C@]21C gave a viability at 10 µM [2] of 38.8%.
For COc1cc2c(cc1C(C)=O)CC[C@H]1C(C)(C)[C@@H](O)CC[C@]21C, the Activity [3] was 19.5%, the Activity [9] was “Toxic” and the Activity [4] was “Non-toxic”. For the same molecule, the viability at 1 µM [5] was 51.1%, the Activity [1] was 75.2% and the viability at 10 µM [2] was 85.2%. For the same molecule, the Activity (neuronal [6]) was “Dose-dependent effect”, the Activity (neuronal [19]) was “Active” and the Activity [7] was 50.3%. For the same molecule, the Activity (neuronal [20]) was “Active”, the viability at 10 µM [8] was 74.5% and the Activity [21] was “Dose-dependent effect”.
Work on CC(=O)N[C@@H](CS)C(=O)O [ACETYLCYSTEINE] yielded a viability [22] of 53.7% and an Activity [23] of 17.2%.
